Measured values from BindingDB's records for doi:10.1016/j.bmc.2008.04.041 (The University of Tokushima, 2008).

Columns and labels:
[1] = molecular target: 72 kDa type IV collagenase (Homo sapiens, UniProt P08253); test: Inhibition of human bowes melanoma cell MMP2
[2] = molecular target: Matrix metalloproteinase-9 (Bos taurus, UniProt P52176); test: Inhibition of bovine arterial endothelial cell MMP9
[3] = molecular target: Epidermal growth factor receptor (Homo sapiens, UniProt P00533); test: Inhibition of human A431 cell EGFRK assessed as 32P phosphorylation by scintillation counter
Method in brief: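 Solubilized A431 cell lysate, debris removed, incubated with or without EGF for 30 min at 25 °C. Reaction started with [γ-³²P]ATP, 10 min at 0 °C. After stopping and washing, receptor phosphorylation measured as ³²P by scintillation counting.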

[4] = molecular target: Vascular endothelial growth factor receptor 1 (Homo sapiens, UniProt P17948); test: Inhibition of Flt1 expressed in mouse NIH3T3 cells by autoradiography
Vascular endothelial growth factor receptor 1, sequence (P17948 whole entry): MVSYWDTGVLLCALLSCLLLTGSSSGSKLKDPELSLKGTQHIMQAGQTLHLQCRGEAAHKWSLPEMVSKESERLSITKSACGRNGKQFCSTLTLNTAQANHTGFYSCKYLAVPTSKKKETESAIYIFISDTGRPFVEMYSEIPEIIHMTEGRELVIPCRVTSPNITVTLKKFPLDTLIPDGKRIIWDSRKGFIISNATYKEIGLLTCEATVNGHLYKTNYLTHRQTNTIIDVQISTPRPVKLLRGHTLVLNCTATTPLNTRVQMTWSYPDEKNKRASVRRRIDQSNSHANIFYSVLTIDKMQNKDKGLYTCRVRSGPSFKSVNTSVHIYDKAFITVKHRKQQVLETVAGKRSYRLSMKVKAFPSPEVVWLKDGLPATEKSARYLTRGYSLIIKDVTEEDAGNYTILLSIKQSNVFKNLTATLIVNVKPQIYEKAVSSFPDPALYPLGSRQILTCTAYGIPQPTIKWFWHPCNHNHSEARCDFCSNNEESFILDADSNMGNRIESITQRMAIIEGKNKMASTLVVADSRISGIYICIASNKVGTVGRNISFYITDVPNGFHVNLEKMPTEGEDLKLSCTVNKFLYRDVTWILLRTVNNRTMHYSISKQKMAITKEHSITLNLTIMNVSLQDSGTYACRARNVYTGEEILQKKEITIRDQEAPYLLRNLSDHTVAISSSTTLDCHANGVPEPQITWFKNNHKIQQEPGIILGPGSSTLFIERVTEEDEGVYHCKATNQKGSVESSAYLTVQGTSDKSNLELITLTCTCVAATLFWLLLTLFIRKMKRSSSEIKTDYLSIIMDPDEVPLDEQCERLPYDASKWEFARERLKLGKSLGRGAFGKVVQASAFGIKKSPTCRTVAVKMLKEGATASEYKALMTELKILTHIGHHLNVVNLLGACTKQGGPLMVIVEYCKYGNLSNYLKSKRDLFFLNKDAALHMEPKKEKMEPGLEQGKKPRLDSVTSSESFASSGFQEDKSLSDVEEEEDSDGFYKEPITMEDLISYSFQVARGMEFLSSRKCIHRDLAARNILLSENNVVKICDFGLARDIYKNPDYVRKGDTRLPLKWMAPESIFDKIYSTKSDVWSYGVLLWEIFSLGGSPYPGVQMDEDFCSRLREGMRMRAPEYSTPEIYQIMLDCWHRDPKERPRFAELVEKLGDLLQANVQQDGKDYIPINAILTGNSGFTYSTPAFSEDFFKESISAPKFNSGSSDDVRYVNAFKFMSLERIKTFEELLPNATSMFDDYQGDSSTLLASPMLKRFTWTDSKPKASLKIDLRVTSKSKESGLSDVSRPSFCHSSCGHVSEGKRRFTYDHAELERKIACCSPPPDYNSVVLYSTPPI

Epidermal growth factor receptor, sequence (P00533 whole entry): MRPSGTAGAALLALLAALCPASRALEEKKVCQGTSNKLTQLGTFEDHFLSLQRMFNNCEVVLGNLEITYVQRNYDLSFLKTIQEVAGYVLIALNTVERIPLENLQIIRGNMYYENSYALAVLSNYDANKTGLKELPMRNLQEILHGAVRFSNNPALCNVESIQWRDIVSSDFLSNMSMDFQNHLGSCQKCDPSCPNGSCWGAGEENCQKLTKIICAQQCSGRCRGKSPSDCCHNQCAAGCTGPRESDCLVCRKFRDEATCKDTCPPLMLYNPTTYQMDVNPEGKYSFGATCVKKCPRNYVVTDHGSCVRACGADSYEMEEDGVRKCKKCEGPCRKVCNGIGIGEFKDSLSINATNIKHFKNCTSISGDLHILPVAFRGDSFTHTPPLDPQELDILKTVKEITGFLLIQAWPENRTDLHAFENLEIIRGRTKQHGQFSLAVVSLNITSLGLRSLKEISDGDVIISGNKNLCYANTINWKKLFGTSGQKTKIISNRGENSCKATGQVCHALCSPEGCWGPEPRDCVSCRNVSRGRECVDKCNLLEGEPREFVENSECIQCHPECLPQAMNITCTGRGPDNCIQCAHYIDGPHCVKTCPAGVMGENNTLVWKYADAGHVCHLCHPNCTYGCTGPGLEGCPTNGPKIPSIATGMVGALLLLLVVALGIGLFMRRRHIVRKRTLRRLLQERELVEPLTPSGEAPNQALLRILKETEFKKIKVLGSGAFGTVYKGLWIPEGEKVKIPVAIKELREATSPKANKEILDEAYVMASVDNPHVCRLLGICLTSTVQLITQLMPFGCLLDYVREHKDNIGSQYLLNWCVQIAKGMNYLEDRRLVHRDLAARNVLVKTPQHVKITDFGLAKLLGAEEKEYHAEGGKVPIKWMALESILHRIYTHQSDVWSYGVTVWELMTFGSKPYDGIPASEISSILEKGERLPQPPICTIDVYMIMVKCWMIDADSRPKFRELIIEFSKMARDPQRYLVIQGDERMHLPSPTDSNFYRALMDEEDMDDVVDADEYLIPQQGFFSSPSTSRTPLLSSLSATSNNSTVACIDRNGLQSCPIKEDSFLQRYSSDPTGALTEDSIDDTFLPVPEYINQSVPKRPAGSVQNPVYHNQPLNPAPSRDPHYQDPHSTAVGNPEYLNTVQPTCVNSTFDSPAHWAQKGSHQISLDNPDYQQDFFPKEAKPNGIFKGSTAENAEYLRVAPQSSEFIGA
Matrix metalloproteinase-9, sequence (P52176 whole entry): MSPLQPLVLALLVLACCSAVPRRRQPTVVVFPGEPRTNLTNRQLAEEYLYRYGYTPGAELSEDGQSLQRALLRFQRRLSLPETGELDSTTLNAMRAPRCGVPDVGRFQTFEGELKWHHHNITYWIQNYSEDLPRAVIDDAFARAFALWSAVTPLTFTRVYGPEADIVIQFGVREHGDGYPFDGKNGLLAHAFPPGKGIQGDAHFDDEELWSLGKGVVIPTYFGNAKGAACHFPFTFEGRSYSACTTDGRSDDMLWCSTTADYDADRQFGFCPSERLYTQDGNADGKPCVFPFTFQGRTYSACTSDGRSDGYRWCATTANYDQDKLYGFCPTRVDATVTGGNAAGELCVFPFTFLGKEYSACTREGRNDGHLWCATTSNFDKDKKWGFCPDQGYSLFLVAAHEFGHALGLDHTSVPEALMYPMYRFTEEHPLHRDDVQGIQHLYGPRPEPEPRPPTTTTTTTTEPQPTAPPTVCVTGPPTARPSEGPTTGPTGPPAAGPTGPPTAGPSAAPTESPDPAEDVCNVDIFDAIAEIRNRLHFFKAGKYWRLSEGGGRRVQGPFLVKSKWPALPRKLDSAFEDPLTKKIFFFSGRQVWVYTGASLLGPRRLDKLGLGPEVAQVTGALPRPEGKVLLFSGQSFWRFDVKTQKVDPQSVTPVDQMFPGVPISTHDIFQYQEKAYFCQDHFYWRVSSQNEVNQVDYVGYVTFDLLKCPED
72 kDa type IV collagenase, sequence (P08253 whole entry): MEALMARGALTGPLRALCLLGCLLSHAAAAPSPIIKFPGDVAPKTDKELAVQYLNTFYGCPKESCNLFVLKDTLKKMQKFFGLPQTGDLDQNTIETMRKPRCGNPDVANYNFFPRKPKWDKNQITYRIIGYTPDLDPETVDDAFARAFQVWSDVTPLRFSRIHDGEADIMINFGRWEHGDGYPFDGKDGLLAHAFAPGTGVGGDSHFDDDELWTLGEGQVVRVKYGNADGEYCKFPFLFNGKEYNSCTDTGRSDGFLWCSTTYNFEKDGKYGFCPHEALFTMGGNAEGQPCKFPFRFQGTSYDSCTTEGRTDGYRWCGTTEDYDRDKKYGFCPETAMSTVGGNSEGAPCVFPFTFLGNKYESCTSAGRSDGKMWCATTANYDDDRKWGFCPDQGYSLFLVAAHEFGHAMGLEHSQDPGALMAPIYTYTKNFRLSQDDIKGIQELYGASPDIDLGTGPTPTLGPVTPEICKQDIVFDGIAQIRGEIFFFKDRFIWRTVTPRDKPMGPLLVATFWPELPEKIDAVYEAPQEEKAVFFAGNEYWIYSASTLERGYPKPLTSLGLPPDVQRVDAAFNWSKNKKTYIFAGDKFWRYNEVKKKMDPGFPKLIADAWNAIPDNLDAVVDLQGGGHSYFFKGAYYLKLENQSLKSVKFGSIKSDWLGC

Compound	IC50 [1] [µM]	IC50 [2] [µM]	IC50 [3] [µM]	IC50 [4] [µM]
COC[C@H](Cn1ccnc1[N+](=O)[O-])OC(=O)c1ccc(NC(=O)C(F)(F)F)cc1 [TX-2046]	> 240	> 240		
CC(C)(C)c1ccc(OC[C@H](Cn2ccnc2[N+](=O)[O-])OC(=O)c2ccc(NC=C3C(=O)C=CC3=O)cc2)cc1 [TX-2037]	183	103	18.4	184
CC(C)(C)c1ccc(OC[C@@H](Cn2ccnc2[N+](=O)[O-])OC(=O)c2ccc(NC=C3C(=O)C=CC3=O)cc2)cc1 [TX-2036]		67	1.8	18.4
COC[C@H](Cn1ccnc1[N+](=O)[O-])OC(=O)c1ccc(NC=C2C(=O)C=CC2=O)cc1 [TX-2044]			23	

Second part, led by results:

IC50 [1] [µM]	IC50 [2] [µM]	Compound	IC50 [3] [µM]	IC50 [4] [µM]
> 240	> 240	COC[C@@H](Cn1ccnc1[N+](=O)[O-])OC(=O)c1ccc(NC(=O)C(F)(F)F)cc1 [TX-2045]		
24	53	COC[C@@H](Cn1ccnc1[N+](=O)[O-])OC(=O)c1ccc(NC=C2C(=O)C=CC2=O)cc1		23.4
